# Results from different studies.
# Each line is one published result; the experiments were not run side by side.
# Effect on: metabolic stability
# Host: human
# Sample: liver microsomes
Compound,tested at,time,pH,microsomal CLint
COc1ccc(Nc2ccnc3ccc(-c4ccc(S(=O)(=O)N5CCOCC5)cc4)cc23)cc1Cl,,,,102 µL/min/mg
O=C(N[C@H](Cc1ccccc1)C(=O)Nc1ccccc1N1CCOCC1)c1cccs1,2 µM,40 min,pH 7.4,1370 µL/min/mg
C[C@H](N)c1cc(Cl)ccc1Cn1c(=S)[nH]c(=O)c2[nH]ccc21,,,,< 3 µL/min/mg
O=S(=O)(c1ccc(-c2ccc3nccc(Nc4cccnc4)c3c2)cc1)N1CCOCC1,,,,86.3 µL/min/mg
COc1ccc2nc(-c3cc(N(C)C)ccn3)c(Nc3ccc(F)cc3)n2c1,3 µM,,pH 7.4,120 µL/min/mg
COc1cc2[nH]c(C)c(-c3ccc(OC(F)(F)F)cc3)c(=O)c2cc1Cl,1 µM,,,< 7 µL/min/mg
c1ccc(-c2nc(N3CCc4cccnc4C3)c3ccccc3n2)nc1,,,,64 µL/min/mg
Fc1ccc(Nc2c(-c3cc(Cl)ccn3)nc3ccccn23)cc1,3 µM,,pH 7.4,160 µL/min/mg
C[C@@H](C(=O)NC1Cc2ccccc2C1)c1ccccc1,1 µM,1 h,,105 µL/min/mg
O=S(=O)(c1ccc(-c2ccc3nccc(Nc4ccc5[nH]nnc5c4)c3c2)cc1)N1CCOCC1,,,,52 µL/min/mg
c1ccc(-c2nc3n(c2-c2ccncc2)CCC3)nc1,3 µM,,pH 7.4,26 µL/min/mg
COc1ccc(Nc2ccnc3ccc(-c4ccc(S(=O)(=O)N5CCOCC5)cc4)cc23)cc1C,,,,131 µL/min/mg
CCOC(=O)c1c(-c2cccc(Cl)c2)[nH]c2cc(OC)c(F)cc2c1=O,19.8 µM,,pH 7.4,< 4 µL/min/mg
COc1cc2[nH]c(C)c(-c3c(C)noc3C)c(=O)c2cc1Cl,1 µM,,,< 7 µL/min/mg
CCOC(=O)c1c(-c2cc(F)cc(OC)c2)[nH]c2cc(OC)c(F)cc2c1=O,19.8 µM,,pH 7.4,50 µL/min/mg
COc1cc2[nH]c(C)c(-c3ccc(F)cc3)c(=O)c2cc1Cl,1 µM,,,31 µL/min/mg
COc1cccnc1-c1nc2ccccn2c1Nc1ccc(F)cc1,3 µM,,pH 7.4,19 µL/min/mg
Cc1cc(Nc2ccc(C(F)(F)F)cc2)n2nc(C(F)(F)F)nc2n1,1 µM,,pH 7.4,< 6 µL/min/mg
C=CCn1c(=O)c2cnc(Nc3ccc(N4CCN(C)CC4)cc3)nc2n1-c1cccc(C(C)(C)O)n1,,,,17 µL/min/mg
COc1cccc(-c2nc3ccccn3c2Nc2ccc(F)cc2)n1,3 µM,,pH 7.4,137 µL/min/mg
COc1cc2[nH]c(C)c(-c3ccc(-c4ccccc4)cc3)c(=O)c2cc1Cl,1 µM,,,14 µL/min/mg
Cc1cc(Nc2ccc(S(F)(F)(F)(F)F)cc2)n2nc(C(F)(F)F)nc2n1,1 µM,,pH 7.4,< 6 µL/min/mg
c1ccc(-c2nc(N3CCCC(c4ccccn4)C3)c3ccccc3n2)nc1 (stereo not shown),,,,113 µL/min/mg
Cc1cc(NC(=O)Nc2ccc3c(c2)OC(F)(F)O3)cc(C(F)(F)F)n1,,,,< 7 µL/min/mg
COc1cc2[nH]c(C)c(-c3ccc(OC(C)C)cc3)c(=O)c2cc1Cl,1 µM,,,8 µL/min/mg
C[C@H](C(=O)N[C@@H]1COc2ccccc2[C@H]1S(C)(=O)=O)c1ccc(F)cc1,1 µM,,,2 µL/min/mg
COc1cc2[nH]c(C)c(-c3ccc(N4CCN(C)CC4)nc3)c(=O)c2cc1Cl,1 µM,,,34 µL/min/mg
O=C(Nc1ccnc(C(F)(F)F)c1)Nc1cccc2c1OC(F)(F)O2,,,,14 µL/min/mg
CCn1ncc2c(N3CCC(c4ccccn4)C3)nc(-c3ccccn3)nc21 (stereo not shown),,,,< 1 µL/min/mg
COc1cc2[nH]c(C)c(-c3ccoc3)c(=O)c2cc1Cl,1 µM,,,93 µL/min/mg
Fc1ccc(Nc2c(-c3cccc(F)n3)nc3ccccn23)cc1,3 µM,,pH 7.4,130 µL/min/mg
Cc1cnc(Nc2ccnc3ccc(-c4ccc(S(=O)(=O)N5CCOCC5)cc4)cc23)s1,,,,76.3 µL/min/mg
CCC(F)(F)c1nc2nc(C)cc(Nc3ccc(S(F)(F)(F)(F)F)cc3)n2n1,1 µM,,pH 7.4,< 6 µL/min/mg
Cc1noc(C)c1Nc1ccnc2ccc(-c3ccc(S(=O)(=O)N4CCOCC4)cc3)cc12,,,,78.2 µL/min/mg
Cc1cc(Nc2ccc(C(F)(F)F)cc2)c2ccccc2n1,,,,4.8 µL/min/mg
N#CC1CCN(c2nc(-c3ccccn3)nc3ccccc23)CC1,,,,45 µL/min/mg
COc1cc2[nH]c(C)c(-c3ccc(C)cc3)c(=O)c2cc1Cl,1 µM,,,21 µL/min/mg
Cn1cc(-c2nc(N3CCC(c4ccccn4)C3)c3ccccc3n2)cn1 (stereo not shown),,,,118 µL/min/mg
Fc1ccc(Nc2c(-c3ccccn3)nc3ccccn23)c(F)c1,3 µM,,pH 7.4,96 µL/min/mg
Cc1nnc(Nc2ccnc3ccc(-c4ccc(S(=O)(=O)N5CCOCC5)cc4)cc23)nc1C,,,,114 µL/min/mg
O=C(O)C1CCN(c2nc(-c3ccccn3)nc3ccccc23)C1 (stereo not shown),,,,9 µL/min/mg
CN(C)C(=N)N=C(N)N,,,,1.5 µL/min/mg
Fc1cccc(F)c1-c1nc(N2CCC(c3ccccn3)C2)c2ccccc2n1 (stereo not shown),,,,114 µL/min/mg
Cc1cnnc(Nc2ccnc3ccc(-c4ccc(S(=O)(=O)N5CCOCC5)cc4)cc23)c1,,,,126 µL/min/mg
Cc1cccnc1CNc1nc(-c2ccccn2)nc2ccccc12,,,,64 µL/min/mg
CC(C)CCN(c1ccc(F)cc1)c1c(-c2ccccn2)nc2ccccn12,3 µM,,pH 7.4,110 µL/min/mg
